Assay results gathered from unrelated publications.
≈ marks a conversion by molar mass, not a printed value.

SMILES	tested on	test	test system	conditions	measurement	value
N.N.[Cl][Pt][Cl]	HBL1	cell growth or viability, ATP luminescence	–	10 µM, 72 h	inhibition	100%
C[C@@H](N)[C@H](O)CCCCCCCC(=O)CCCCCCCCCCCCCC[C@@H](O[C@@H]1O[C@H](CO)[C@H](O)[C@H](O)[C@H]1O)[C@@H](C)N	Escherichia coli	microbial growth, resazurin	ATCC10536	50 µM	inhibition	100%
NC[C@H]1OB(O)c2c(OCCCO)cccc21	Escherichia coli	microbial growth	ATCC25922	16 h	MIC	1.56 µM
CCn1cc(C(=O)O)c(=O)c2cc(F)c(N3CCNCC3)cc21	Escherichia coli	microbial killing	ATCC 8739, ATCC8739	–	MBC	0.25 µM (≈ 0.0798 µg/mL)
C[C@@H](O)[C@H]1C(=O)N2C(C(=O)O)=C(S[C@@H]3CN[C@H](C(=O)N(C)C)C3)[C@H](C)[C@H]12	Escherichia coli	microbial growth	ATCCBAA2452	drug-resistant strain	MIC	> 8 µg/mL
CC(=O)NC[C@H]1CN(c2ccc(N3CCOCC3)c(F)c2)C(=O)O1	Staphylococcus aureus	microbial growth, broth dilution	ATCC43300 MRSA	–	MIC	2.3 µg/mL
C[C@H]1COc2c(N3CCN(C)CC3)c(F)cc3c(=O)c(C(=O)O)cn1c23	Escherichia coli	microbial growth	ATCCBAA2452	drug-resistant strain	MIC	≤ 0.03 µg/mL
CO/N=C(\C(=O)N[C@@H]1C(=O)N2C(C(=O)O)=C(COC(C)=O)CS[C@H]12)c1csc(N)n1	Escherichia coli	microbial killing	ATCC 8739, ATCC8739	–	MBC	1 µM (≈ 0.455 µg/mL)
N.N.[Cl][Pt][Cl]	BEAS-2B	cell growth or viability, MTT	–	24 h	IC50	103 µM
Cc1sc2c(c1C)C(c1ccc(Cl)cc1)=N[C@H](CC(=O)OC(C)(C)C)c1nnc(C)n1-2	HBL1	cell growth or viability, ATP luminescence	–	1 µM, 5 days	viability	110%
CN1C(=O)/C(=N\Nc2ncc(-c3cc4ccccc4oc3=O)s2)c2cc(Cl)ccc21	Staphylococcus aureus	microbial growth, broth dilution	ATCC43300 MRSA	–	MIC	1.3 µg/mL
